From ChEMBL document CHEMBL1135972 (J Med Chem, 2002)
In brackets after ≈: the same amount, converted by molar mass.

Key:
WIL2 [1] = test: Growth inhibitory activity against human lymphoblastoid W1L2 cell line; assay type: functional, cell-based
Summary of the method: (§1)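 IC50 read by cell counting. For the folate-rescue arm, W1L2 medium carried 10 μM thymidine plus 50 μM hypoxanthine. Values are mean ± SD or individual results.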

[2] = Growth inhibitory activity against human lymphoblastoid W1L2:R865 cell line; assay type: functional, cell-based; summary of the method: as §1
WIL2 [3] = test: Growth inhibitory activity against human lymphoblastoid W1L2 cell line in presence of 10 uM thymidine/50 uM hypoxanthine; assay type: functional, cell-based; summary of the method: as §1
[4] = Solubility at pH 7.4 was determined; assay type: physicochemical; details: buffer
Summary of the method: (§2)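 About 2 mg solid shaken 18 h at 25 °C in the dark, then settled 30 min. pH rechecked (±0.2, readjusted, then 60 min re-equilibration). Centrifuged 1000g 15 min, 0.2 μm filtered, diluted 1:1 with MeCN. Assayed by RP18 HPLC, UV 295 nm, against a 3-point standard curve.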

[5] = Solubility at pH 6.0 was determined; assay type: physicochemical; details: buffer; summary of the method: as §2
[6] = Solubility at pH 6.0; assay type: physicochemical; details: buffer; summary of the method: as §2
[7] = Solubility at pH 7.4; assay type: physicochemical; details: buffer; summary of the method: as §2
Proteasome = test: Chymotryptic inhibitory activity against 26S proteasome; assay type: functional, subcellular

Structure (SMILES) | solubility [4] | solubility [5] | solubility [6] | solubility [7] | IC50 (Proteasome) | IC50 (WIL2 [1]) | IC50 [2] | IC50 (WIL2 [3])
C#CCN(Cc1cc2c(=O)n(C)c(CN(CC)CC)nc2cc1Cl)c1ccc(C(=O)NCc2cccnc2)cc1 |  |  |  |  |  | 0.71 nM | > 50000 nM | 0.73 nM
C#CCN(Cc1cc2c(=O)n(C)c(CN3CCN(c4ccccc4)CC3)nc2cc1Cl)c1ccc(C(=O)NCc2cccnc2)cc1 | 5 µM (≈ 3.23 µg/mL) | 23 µM (≈ 14.9 µg/mL) |  |  |  | 7.2 nM | 940 nM | 5.4 nM
C#CCN(Cc1cc2c(O)nc(C)nc2cc1Br)c1ccc(C(=O)NCc2cccnc2)cc1 |  |  | < 1 µM | 2.3 µM (≈ 1.19 µg/mL) |  | 2.8 nM | 610 nM | 2.2 nM
C#CCN(Cc1cc2c(=O)n(C)c(CN3CCCC3)nc2cc1Cl)c1ccc(C(=O)NCc2cccnc2)cc1 |  |  |  |  |  | 0.7 nM | 24000 nM | 0.76 nM
C#CCN(Cc1cc2c(=O)n(CC(=O)N3CCCCC3)c(CN3CCCCC3)nc2cc1Cl)c1ccc(C(=O)NCc2cccnc2)cc1 |  |  |  |  |  | 8.4 nM | > 50000 nM | 7.4 nM
C#CCN(Cc1cc2c(=O)n(CC(=O)OC)c(CN3CCCCC3)nc2cc1Cl)c1ccc(C(=O)NCc2cccnc2)cc1 |  |  |  |  |  | 11 nM | 23000 nM | 9.6 nM
C#CCN(Cc1cc2c(=O)n(C)c(CN3CCCCC3)nc2cc1Cl)c1ccc(C(=O)NCc2cccnc2)cc1 |  |  |  |  |  | 0.8 nM | 14000 nM | 0.78 nM
C#CCN(Cc1cc2c(=O)n(C)c(CN3CCC[C@H]3C(=O)OC)nc2cc1Cl)c1ccc(C(=O)NCc2cccnc2)cc1 |  |  |  |  |  | 18 nM | 24000 nM | 14 nM

Second part, led by results:

solubility [4] | solubility [5] | solubility [6] | solubility [7] | IC50 (Proteasome) | Structure (SMILES) | IC50 (WIL2 [1]) | IC50 [2] | IC50 (WIL2 [3])
286 µM (≈ 171 µg/mL) | 1760 µM (≈ 1060 µg/mL) |  |  |  | C#CCN(Cc1cc2c(=O)n(C)c(CN3CCN(CC)CC3)nc2cc1Cl)c1ccc(C(=O)NCc2cccnc2)cc1 | 0.78 nM | 22000 nM | 0.78 nM
2 µM (≈ 1.34 µg/mL) | 2 µM (≈ 1.34 µg/mL) |  |  |  | C#CCN(Cc1cc2c(=O)n(CC(=O)N(CC)CC)c(CN3CCCCC3)nc2cc1Cl)c1ccc(C(=O)NCc2cccnc2)cc1 | 9.4 nM | 19000 nM | 8.4 nM
75 µM (≈ 46.1 µg/mL) | 992 µM (≈ 609 µg/mL) |  |  |  | C#CCN(Cc1cc2c(=O)n(C)c(CN3CCN(CCO)CC3)nc2cc1Cl)c1ccc(C(=O)NCc2cccnc2)cc1 | 7 nM | 22000 nM | 7.1 nM
146 µM (≈ 85.3 µg/mL) | 636 µM (≈ 372 µg/mL) |  |  | 3000 nM | C#CCN(Cc1cc2c(=O)n(C)c(CN3CCN(C)CC3)nc2cc1Cl)c1ccc(C(=O)NCc2cccnc2)cc1 | 0.49 nM | 13000 nM | 0.32 nM
6 µM (≈ 3.52 µg/mL) | 80 µM (≈ 47 µg/mL) |  |  |  | C#CCN(Cc1cc2c(=O)n(C)c(CN3CCCCC3)nc2cc1Cl)c1ccc(C(=O)NCCCn2cncn2)cc1 | 840 nM | 20000 nM | 800 nM
2 µM (≈ 1.14 µg/mL) | 3 µM (≈ 1.71 µg/mL) |  |  |  | C#CCN(Cc1cc2c(=O)n(C)c(CN3CCOCC3)nc2cc1Cl)c1ccc(C(=O)NCc2cccnc2)cc1 | 2 nM | 19000 nM | 2 nM
96 µM (≈ 57.7 µg/mL) | 934 µM (≈ 561 µg/mL) |  |  |  | C#CCN(Cc1cc2c(=O)n(C)c(CN3CCN(C)CC3)nc2cc1Cl)c1ccc(C(=O)NCCCn2ccnc2)cc1 | 2.1 nM | 18000 nM | 2.3 nM
0.5 µM (≈ 0.293 µg/mL) | 2 µM (≈ 1.17 µg/mL) |  |  |  | C#CCN(Cc1cc2c(=O)n(C)c(CN3CCC(O)CC3)nc2cc1Cl)c1ccc(C(=O)NCc2cccnc2)cc1 | 0.72 nM | 18000 nM | 0.7 nM
